Shown are actives, neighbours in structure and some others; about 3% of the full set was active somewhere.
MITF TRPM1 HTS: MITF TRPM1 promoter activation in melanoma cells; SK-MEL-5 TRPM1-promoter luciferase, 24 h; % of positive control, neutral wells = 0; hit rate 0.75% among 300,000; activation, % at 12.5 µM;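 active = mean activation of at least 80% with every replicate also reaching 80%; inconclusive = mean reaches 80% but some replicate falls short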;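 also: 0% = neutral control wells and 100% = parthenolide positive control wells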
esBAF inh: blocks esBAF chromatin remodeling in mouse ES cells; Bmi1-luciferase knock-in reporter, 24 h; 100% = twice the neutral-well signal; reporter increase, % at 12.5 µM; hit rate 2% among 350,000; AID 602393; in the data active = activation above about 40%; inconclusive = no clear call, values can overlap the other calls;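 also: 0% = median of the plate's neutral control wells and 100% = double that signal; a rise in the Bmi1 reporter signal indicates esBAF inhibition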
NSD2 HMT inh: blocks human histone methyltransferase NSD2. O96028. NSD2 peptide methylation, AlphaScreen, 120 min. inhibition, % at 12.5 µM. hit rate 0.54% among 310,000; in the data active = inhibition above about 50%
Wnt act: activators of Wnt/beta-catenin signaling | Wnt/beta-catenin reporter cell assay, activator, plate reader | activation, % at 9.35 µM | hit rate 1.2% among 300,000 | AID 743398; in the data active = activation above about 30%, passing the limit was not always enough; inconclusive = no clear call, values can overlap the other calls;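 also: 0% = neutral control wells and 100% = positive control wells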
Casp6 inh: caspase-6 (human) enzyme inhibition; P55212; AID 686996; purified caspase-6, Z-VEID-R110 cleavage fluorescence; hit rate 0.53% among 350,000; inhibition, % at 12.5 µM;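 active = mean inhibition across replicates at least about 35%, with every replicate also reaching that limit, limit read from the data; inconclusive = only one of the two criteria met; inactive = neither criterion met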;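 also: 0% = median of neutral control wells and 100% = no fluorescence left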
Target sequence (P55212 24-179 limits assumed): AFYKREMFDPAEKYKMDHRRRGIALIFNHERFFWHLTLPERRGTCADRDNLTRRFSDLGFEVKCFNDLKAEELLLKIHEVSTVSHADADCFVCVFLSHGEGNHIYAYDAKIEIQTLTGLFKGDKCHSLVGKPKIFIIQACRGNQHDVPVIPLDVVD
Target sequence (P55212 194-293 limits assumed): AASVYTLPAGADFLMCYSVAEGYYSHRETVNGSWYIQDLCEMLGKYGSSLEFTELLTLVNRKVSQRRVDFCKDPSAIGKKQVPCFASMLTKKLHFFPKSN
Xi reactivation: activators of X-chromosome reactivation in mouse fibroblasts | XiGFP mouse fibroblasts, % GFP-positive cells imaging, 3 d; cells co-treated with 5-aza-dC sensitizer; scaled so ellipticine positive control = 100% | hit rate 0.055% among 360,000 | AID 743238 | activation, % at 7.58 µM;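 active = mean normalized replicate activation at least 10% and every replicate at or above 10%; inconclusive = only one of the two criteria met; inactive = mean below 10% and not all replicates reach 10%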;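 also: 0% = median of on-plate neutral control wells and 100% = ellipticine 6 µM median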
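Material: SV40-immortalized XiGFP fibroblast cells, line 68-5-11 | Buffer or medium: DMEM containing 5-aza-dC | Dosing: One concentration, pinned | Times: 3 d treatment, 15 min room-temperature fixation | Controls: Ellipticine 6 µM positive control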
Starred values were filed as active, the others as inactive; ? = inconclusive; nt = not tested or not shown.

SMILES	MITF TRPM1 HTS	esBAF inh	NSD2 HMT inh	Wnt act	Casp6 inh	Xi reactivation
CCC(=O)C1CCCN(C(=O)CCc2nnc(C3(c4ccc(Cl)cc4)CCC3)o2)C1 (configuration not stated)	44	50*	-2	18	-1	0
Cc1ccc(Oc2ccc(Oc3ccc(C)cc3)nn2)cc1	nt	15	-1	nt	nt	nt
COc1ccc(/C=C/C(=O)c2ccc([N+](=O)[O-])o2)cc1OC	nt	nt	nt	-28	-3	14*
COc1ccc(NC(=O)c2cc3ccccc3cc2OC)cc1OC	21	nt	-3	-1	nt	0
O=C(COc1ccc(C(=O)c2ccccc2)cc1)Nc1ncccc1O	5	nt	nt	3	8	0
Cc1noc(C)c1S(=O)(=O)Nc1cccc2c1O[C@H](CN(C)Cc1ccncc1)[C@H](C)CN([C@H](C)CO)C2=O	nt	2	nt	nt	2	-1
c1nc2nc3c(c(N4CCCC4)n2n1)CCCC3	nt	nt	7	nt	nt	nt
CO[C@@H]1CN(C)C(=O)c2ccc(NS(=O)(=O)CC(F)(F)F)cc2OC[C@@H](C)N(Cc2ccccn2)C[C@H]1C	nt	-23	nt	nt	1	0
Cc1nc2ccccn2c1C(=O)/C=C/c1ccc(F)cc1	-10	100*	4	nt	nt	nt
O=c1sc(/C=N/Nc2ccccc2)c(Cl)n1Cc1ccccc1	56	nt	3	46*	-2	0
COc1ccc(N(C)C(=O)Nc2ccc3nsnc3c2)cc1	11	8	-1	nt	6	0
C[C@@H]1CN([C@H](C)CO)C(=O)c2cc(-c3cccc(F)c3)cnc2O[C@@H]1CN(C)C(=O)c1cnccn1	nt	-6	nt	nt	1	0
CSC1=NSC2=NC(=O)/C(=C/c3coc4ccc(O)cc4c3=O)C(=N)N12	-4	6	nt	2	40*	0
COC(=O)c1ccc(NC(=O)Nc2ccc(F)cc2)cc1	64	60*	-1	nt	nt	nt
Cc1ccc(NC(=O)CCC(=O)c2cccs2)c(Br)c1	86*	nt	-2	23	-3	0
C[C@@H]1CCCCO[C@H](CN(C)S(C)(=O)=O)[C@H](C)CN([C@@H](C)CO)C(=O)c2cc(NC(=O)CCC(F)(F)F)ccc2O1	nt	-2	nt	nt	nt	0
O=C(CCCC(=O)c1ccc(F)cc1)c1ccc(F)cc1	131*	55*	-6	37*	0	0
COc1ccc2c(c1)oc1c(SCc3nc4ccccc4[nH]3)nc(C)nc12	49	68*	nt	13	-1	0
O=C(Nc1ccc(C(F)(F)F)cc1)N1[C@@H]2CNC[C@H]1C2c1ccc(-c2ccc(F)cc2)cc1 (some centres not stated)	nt	nt	nt	nt	-3	0
CCOc1ccc(OCc2ccc(C(=O)N(CC)CC)cc2)cc1	8	78*	-27	0	-4	0
Cc1cc(C)cc(OCc2nc(-c3cccnc3)no2)c1	23	nt	-4	-1	-4	0
O=C(Nc1nc2ccccc2s1)c1cccs1	nt	nt	-12	nt	nt	nt
COc1cc(OC)c2c(c1O)OC(c1ccccc1)CC2=O (configuration not stated)	nt	-6	nt	-1	40*	nt
O=C(NCC1COc2ccccc2O1)c1ccc(F)c(S(=O)(=O)N2CCOCC2)c1 (configuration not stated)	-8	-1	-1	0	52*	0
CC(=O)c1cccc(OCc2cc(C(=O)N3C[C@@H](C)O[C@@H](C)C3)no2)c1	69	65*	nt	21	5	0
SMILES	MITF TRPM1 HTS	esBAF inh	NSD2 HMT inh	Wnt act	Casp6 inh	Xi reactivation
O=C(NC1=NCCS1)Nc1ccccc1	41	nt	0	42*	nt	nt
CN1C(=O)c2cc(NC(=O)Cc3cccs3)ccc2OC[C@H]2O[C@H](CC(=O)NCC3CC3)CC[C@H]21	nt	0	nt	nt	3	0
Cc1cc(C(=O)CSc2nnnn2C)c(C)n1-c1cccc(F)c1	98*	17	7	nt	nt	nt
CCOC(=O)Cc1csc(NC(=O)c2ccc(C)cc2)n1	19	nt	-2	2	0	0
CC1CCCN(C(=O)c2sc3cc([N+](=O)[O-])ccc3c2Cl)C1 (configuration not stated)	36	46*	10	nt	nt	nt
CC(C)(C)c1ccc(OCc2ccc(C(=O)NCc3cccnc3)o2)cc1	59	?	1	51*	3	0
Cc1c(C(=O)Nc2cccnc2Cl)oc2ccccc12	51	48*	0	24	2	0
CC(C)Cc1ccc(-c2cc3nc(NCC4CC4)ccn3n2)cc1	nt	83*	-2	-1	1	0
O=C(COC(=O)c1ccc([N+](=O)[O-])s1)NCc1ccc(F)cc1	-5	-11	0	nt	nt	nt
COc1ccc(/C(N)=N/OC(=O)CSc2ccccc2)cc1OC	55	?	-3	45*	nt	nt
c1ccc(Cn2ncc3c(NCc4ccco4)ncnc32)cc1	-8	-4	3	0	nt	nt
C[C@H]1CN([C@@H](C)CO)C(=O)c2cc(C3=CCCC3)cnc2O[C@H]1CN(C)S(=O)(=O)c1cn(C)cn1	nt	-5	nt	nt	0	0
COc1ccc(NC(=O)Nc2ccc3c(c2)CC(=O)N([C@H](C)CO)C[C@H](C)[C@@H](CN(C)S(=O)(=O)c2ccc(C)cc2)O3)cc1	nt	nt	nt	nt	0	0
O=C(Nc1ccc2c(c1)Cc1ccccc1-2)c1ccc(Br)o1	59	51*	-1	18	nt	nt
O=C1NC(=O)/C(=C/c2ccccn2)S1	7	45*	3	-3	6	0
CCn1cc(Br)c(C(=O)Nc2ccc(Cl)c(Cl)c2)n1	58	65*	-3	nt	nt	nt
O=C(CSC1=NS(=O)(=O)c2ccccc21)Nc1ccccc1	-48	50*	nt	-22	1	0
O=C(Nc1ccccc1)N[C@@H]1CC[C@H](CCNS(=O)(=O)c2cccc(F)c2)O[C@H]1CO	nt	1	nt	nt	-4	0
O=C(Nc1nc2c(s1)CCc1ccccc1-2)c1ccco1	nt	62*	17	nt	nt	nt
CO[C@H]1CN(C)C(=O)c2ccc(NC(C)=O)cc2OC[C@H](C)NC[C@@H]1C	nt	0	nt	nt	1	0
CC(C)CCn1cnc2c(sc3nc4c(cc32)CSC(C)(C)C4)c1=O	85*	nt	2	-2	-7	0
CCCN(C)C[C@@H]1Oc2ncc(-c3ccccc3F)cc2C(=O)N([C@H](C)CO)C[C@@H]1C	nt	-14	nt	nt	-7	0
CCCC#Cc1ccc([C@H]2[C@H](CO)N3C(=O)CN(C(=O)c4ccccc4)C[C@@H]23)cc1	nt	nt	nt	nt	6	0
COCC(=O)N1C[C@H](C)[C@@H](OC)CN(C)C(=O)c2cc(NC(=O)NC(C)C)ccc2OC[C@H]1C	nt	2	nt	nt	-3	0
Cc1cc(Br)ccc1OCCCCNCCO	17	-4	6	nt	nt	nt
N/C(=N\OC(=O)COc1ccccc1Cl)c1ccccn1	20	nt	-1	nt	nt	0
